Data on 48 compounds can be found in ChEMBL document CHEMBL4028818, “Tricyclic 4,4-dimethyl-3,4-dihydrochromeno[3,4-d]imidazole derivatives as microsomal prostaglandin E2 synthase-1 (mPGES-1) inhibitors: SAR and in vivo efficacy in hyperalgesia pain model” (Bioorg Med Chem Lett, 2017).

Type in all cases: cell-based
Test [1] addresses T1, Prostaglandin E synthase (Homo sapiens, UniProt O14684).
T1 sequence (O14684 whole entry): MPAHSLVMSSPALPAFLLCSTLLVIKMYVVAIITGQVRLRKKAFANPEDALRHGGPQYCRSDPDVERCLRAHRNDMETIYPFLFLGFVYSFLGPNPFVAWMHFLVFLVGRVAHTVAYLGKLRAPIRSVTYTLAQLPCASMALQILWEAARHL
In words: Inhibition of recombinant human mPGES-1 expressed in CHO cells assessed as reduction in PGE2 formation using PGH2 a substrate preincubated for 10 mins followed by substrate addition measured after 1 min. The gist of the method: (§1)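 mPGES-1 enzyme inhibition. % inhibition values are means of two experiments in duplicate. IC50 values were derived from graphs of at least two experiments in duplicate.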

In test [2] the target is T2, Prostaglandin E synthase (Homo sapiens) (UniProt O14684).
T2 sequence (whole entry): T1 sequence (O14684 whole entry)
In words: Inhibition of recombinant human mPGES-1 expressed in CHO cells assessed as reduction in PGE2 formation at 10 uM using PGH2 a substrate preincubated for 10 mins followed by substrate addition measured after 1 min relative to control. The gist of the method:
as §1

The target in test [3] is T2, Prostaglandin E synthase (Homo sapiens). In words: Inhibition of recombinant human mPGES-1 expressed in CHO cells assessed as reduction in PGE2 formation at 1 uM using PGH2 a substrate preincubated for 10 mins followed by substrate addition measured after 1 min relative to control. In a few lines:
as §1

Test [4] deals with T1, Prostaglandin E synthase. Put plainly: Inhibition of mPGES-1 in human A549 cells assessed as decrease in IL1beta induced PGE2 release preincubated for 30 mins followed by IL-1beta addition after 16 to 20 hrs by HTRF method. A general note: Time-resolved FRET reads energy transfer from a long-lived donor to a nearby acceptor.

pIC50: −log10 of the molar value.

By pIC50 is commonly meant the negative decadic logarithm of the IC50, by convention in mol/L. Turning to `CC1(C)Oc2cc(C#Cc3ccccc3Cl)ccc2-c2nc(-c3c(F)cccc3Cl)[nH]c21`, the pIC50 at Prostaglandin E synthase [1] was 7.19.

By inhibition is commonly meant the relative decrease from the control value, in per cent. For `CC1(C)Oc2cc(-c3ccc(C(F)(F)F)cc3)ccc2-c2[nH]c(-c3c(F)cccc3Cl)nc21`, the inhibition is 83.3% in test [2] and 81.4% in test [3]. At Prostaglandin E synthase [1], the pIC50 is 6.72. The corresponding values for `CC1(C)Oc2cc(Cl)ccc2-c2[nH]c(-c3c(Br)cccc3Br)nc21` are 89%, 74% and 6.49. For `CC1(C)Oc2cc(C(=O)Nc3cccc(C(F)(F)F)c3)ccc2-c2[nH]c(-c3c(F)cccc3Cl)nc21`, the values for the inhibition in test [2] and in test [3] were 83.6% and 70.4%, respectively.

On to `CC1(C)Oc2cc(C#Cc3cc(F)ccc3C(F)(F)F)ccc2-c2nc(-c3c(Cl)cncc3Cl)[nH]c21`, for which, on Prostaglandin E synthase [1], the pIC50 is 7.50. Same read-out and setting: for `CC1(C)Oc2cc(C#Cc3ccc(C(F)(F)F)cc3Cl)ccc2-c2nc(-c3c(F)cncc3Cl)[nH]c21` the value was 7.13. Consider `CC1(C)Oc2nc(C#Cc3c(F)cccc3C(F)(F)F)ccc2-c2nc(-c3c(F)cccc3Cl)[nH]c21`, for which the inhibition in test [2] amounted to 76%; in test [3] it was 75%. Turning to `CC1(C)Oc2cc(C#Cc3cc(Cl)ccc3Cl)ccc2-c2nc(-c3c(C#N)cccc3C#N)[nH]c21`, the pIC50 on Prostaglandin E synthase [4] was 5.63; on Prostaglandin E synthase [1], 7.90. The corresponding values for `CC1(C)Oc2cc(C#Cc3ccccc3OC(F)(F)F)ccc2-c2[nH]c(-c3c(C#N)cccc3C#N)nc21` are 6.57 and 7.93. As for `CC1(C)Oc2cc(C(=O)NC3CCCCC3)ccc2-c2nc(-c3c(F)cccc3Cl)[nH]c21`, the inhibition was determined as 68% in test [2] and 56% in test [3]. Take `CC1(C)Oc2cc(-c3ccc(Cl)cc3)ccc2-c2[nH]c(-c3c(F)cccc3Cl)nc21`: the inhibition in test [2] was determined as 94.8%; in test [3], 76%.

For the compound `CC1(C)Oc2nc(C#Cc3cc(C(F)(F)F)ccc3Cl)ccc2-c2nc(-c3c(F)cccc3Cl)[nH]c21`, the inhibition in test [2] was 63%; in test [3], 65%. Taken in the same sequence, the figures for `CC1(C)Oc2cc(Br)ccc2-c2[nH]c(-c3c(F)cccc3Cl)nc21` were 94.1% and 40.8%.

Take `CC1(C)Oc2cc(C#Cc3ccc(Cl)cc3)ccc2-c2nc(-c3c(F)cccc3Cl)[nH]c21`: the pIC50 at Prostaglandin E synthase [1] was 7.42. In the case of `CC1(C)Oc2cc(-c3ccc(OC(F)(F)F)cc3)ccc2-c2[nH]c(-c3c(F)cccc3Cl)nc21`, the results for the inhibition in test [2] and in test [3] were 86.9% and 70.1%, respectively. Take `CC1(C)Oc2cc(C#Cc3ccccc3C(F)(F)F)ccc2-c2nc(-c3c(F)cncc3Cl)[nH]c21`: the pIC50 at Prostaglandin E synthase [1] is 6.77.

Turning to `CC1(C)Oc2cc(C(=O)Nc3ccc(C(F)(F)F)cc3)ccc2-c2[nH]c(-c3c(F)cccc3Cl)nc21`, the inhibition in test [2] came out at 92.9%; in test [3], 86.7%. Moreover, the pIC50 on Prostaglandin E synthase [1] was 6.60.

Regarding `CC1(C)Oc2cc(C#Cc3cc(C(F)(F)F)ccc3Cl)ccc2-c2nc(-c3c(Cl)cncc3Cl)[nH]c21`, the pIC50 on Prostaglandin E synthase [1] was 7.48. For the compound `CC1(C)Oc2cc(C#Cc3cc(C(F)(F)F)ccc3F)ccc2-c2nc(-c3c(F)cccc3Cl)[nH]c21`, the negative-log IC50 (pIC50) is 6.34 at Prostaglandin E synthase [4] and 7.60 at Prostaglandin E synthase [1]. Take `CC1(C)Oc2cc(-c3nc4ccccc4[nH]3)ccc2-c2nc(-c3c(F)cccc3Cl)[nH]c21`: the inhibition came to 75.5% in test [2] and 12.2% in test [3]. Consider `CC1(C)Oc2cc(C#Cc3ccc(C(F)(F)F)cc3)ccc2-c2[nH]c(-c3c(F)cccc3Cl)nc21`, for which, at Prostaglandin E synthase [1], the pIC50 is 7.21. Regarding `CC1(C)Oc2cc(C#Cc3ccc(F)c(C(F)(F)F)c3)ccc2-c2nc(-c3c(F)cccc3Cl)[nH]c21`, the results for the pIC50 on Prostaglandin E synthase [4] and on Prostaglandin E synthase [1] were 5.90 and 7.53, respectively.

Turning to `CC1(C)Oc2cc(C#Cc3cncnc3)ccc2-c2nc(-c3c(F)cccc3Cl)[nH]c21`, on Prostaglandin E synthase [1], the pIC50 was 6.10.

Regarding `Cc1cnc(C#Cc2ccc3c(c2)OC(C)(C)c2[nH]c(-c4c(F)cccc4Cl)nc2-3)s1`, the negative-log IC50 (pIC50) at Prostaglandin E synthase [1] is 6.33. In the case of `Cc1csc(NC(=O)c2ccc3c(c2)OC(C)(C)c2nc(-c4c(F)cccc4Cl)[nH]c2-3)n1`, the inhibition in test [2] came out at 67.2%; in test [3] it was 52.8%.

Take `CC1(C)Oc2cc(C#Cc3cccc(Cl)c3)ccc2-c2nc(-c3c(F)cccc3Cl)[nH]c21`: at Prostaglandin E synthase [1], the negative logarithm of the IC50 (pIC50) is 7.41. Still for that read-out and setting: the same measure for `CC1(C)Oc2cc(C#Cc3ccccc3)ccc2-c2nc(-c3c(F)cccc3Cl)[nH]c21`: 7.08; for `CC1(C)Oc2nc(C#Cc3ccccc3C(F)(F)F)ccc2-c2nc(-c3c(F)cccc3Cl)[nH]c21`: 6.39. On the same count and under the same terms, the same measure for `CC1(C)Oc2cc(C#Cc3cccc(Cl)c3Cl)ccc2-c2nc(-c3c(F)cccc3Cl)[nH]c21`: 7.45. In the case of `CC1(C)Oc2cc(C#Cc3cccc(C(F)(F)F)c3)ccc2-c2nc(-c3c(F)cccc3Cl)[nH]c21`, the pIC50 on Prostaglandin E synthase [1] was 7.53. For the compound `CC1(C)Oc2cc(C#Cc3cc(F)ccc3C(F)(F)F)ccc2-c2[nH]c(-c3c(F)cccc3Cl)nc21`, the pIC50 at Prostaglandin E synthase [4] was 6.15; on Prostaglandin E synthase [1], 7.68. Consider `CC1(C)Oc2cc(-c3nc(C4CC4)no3)ccc2-c2[nH]c(-c3c(F)cccc3Cl)nc21`, for which the inhibition in test [2] was determined as 98.6%; in test [3], 89%.

Consider `CC1(C)Oc2cc(C#Cc3c(Cl)cccc3Cl)ccc2-c2nc(-c3c(F)cccc3Cl)[nH]c21`, for which, at Prostaglandin E synthase [1], the pIC50 is 7.95.

`CC1(C)Oc2cc(C#Cc3c(F)cccc3C(F)(F)F)ccc2-c2nc(-c3c(C#N)cccc3C#N)[nH]c21`: the pIC50 is 6.08 on Prostaglandin E synthase [4] and 7.90 on Prostaglandin E synthase [1]. Consider `CC1(C)Oc2cc(C#Cc3ccccc3OC(F)(F)F)ccc2-c2[nH]c(-c3c(F)cccc3Cl)nc21`, for which the pIC50 on Prostaglandin E synthase [4] is 6.24; at Prostaglandin E synthase [1], 7.70. Turning to `CC1(C)Oc2cc(Br)ccc2-c2[nH]c(-c3c(Br)cccc3Br)nc21`, the inhibition turned out to be 92% in test [2] and 68.6% in test [3]. In addition, at Prostaglandin E synthase [1], the pIC50 is 6.15. As to `CC1(C)Oc2cc(C#Cc3cc(Cl)ccc3Cl)ccc2-c2[nH]c(-c3c(F)cccc3Cl)nc21`, the figures for the pIC50 on Prostaglandin E synthase [4] and at Prostaglandin E synthase [1] were 5.85 and 8.03, respectively.

In the case of `CC1(C)Oc2cc(I)ccc2-c2[nH]c(-c3c(F)cccc3Cl)nc21`, the inhibition was 84.2% in test [2] and 44.3% in test [3]. In the case of `CC1(C)Oc2cc(C#Cc3c(F)cccc3C(F)(F)F)ccc2-c2[nH]c(-c3c(F)cccc3Cl)nc21`, the pIC50 at Prostaglandin E synthase [4] was 6.16; on Prostaglandin E synthase [1], 7.91. As to `CC1(C)Oc2cc(C#Cc3ccccc3C(F)(F)F)ccc2-c2nc(-c3c(Cl)cncc3Cl)[nH]c21`, the pIC50 on Prostaglandin E synthase [1] was 7.09.

As for `CC1(C)Oc2cc(C#Cc3ccc(C(F)(F)F)cn3)ccc2-c2nc(-c3c(F)cccc3Cl)[nH]c21`, the pIC50 at Prostaglandin E synthase [1] was 6.49. Take `CC1(C)Oc2cc(C#Cc3ccc(Cl)cc3C(F)(F)F)ccc2-c2nc(-c3c(F)cccc3Cl)[nH]c21`: the pIC50 at Prostaglandin E synthase [4] was 5.55; on Prostaglandin E synthase [1], 8.11.

`CC1(C)Oc2cc(C#Cc3ccccc3C(F)(F)F)ccc2-c2[nH]c(-c3c(F)cccc3Cl)nc21`: the pIC50 was 6.16 on Prostaglandin E synthase [4] and 7.81 on Prostaglandin E synthase [1]. Consider `CC1(C)Oc2cc(C#Cc3ccncc3F)ccc2-c2nc(-c3c(F)cccc3Cl)[nH]c21`, for which the pIC50 on Prostaglandin E synthase [1] was 6.19. The same measure, in the same setting: for `CC1(C)Oc2cc(C#Cc3ccc(C(F)(F)F)cc3Cl)ccc2-c2nc(-c3c(F)cccc3Cl)[nH]c21` the value was 7.55. Turning to `CC1(C)Oc2cc(C#Cc3ccccc3)ccc2-c2[nH]c(-c3c(C#N)cccc3C#N)nc21`, the results for the pIC50 at Prostaglandin E synthase [4] and on Prostaglandin E synthase [1] were 6.01 and 7.61, respectively.

Turning to `CC1(C)Oc2cc(C(=O)Nc3ccc(Cl)c(F)c3)ccc2-c2[nH]c(-c3c(F)cccc3Cl)nc21`, the inhibition in test [2] was found to be 84.5%; in test [3], 83.5%. In addition, the pIC50 on Prostaglandin E synthase [1] is 6.73. `CC1(C)Oc2cc(C#Cc3cc(C(F)(F)F)ccc3Cl)ccc2-c2nc(-c3c(C#N)cccc3C#N)[nH]c21`: the pIC50 was 5.92 on Prostaglandin E synthase [4] and 8.41 at Prostaglandin E synthase [1].
